Out of some 62,000 compounds screened, about 50 (0.08%) were called active. What follows is part of a selection rich in actives, with near analogues and random picks from the rest. Unmarked numbers belong to inactive results.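 How the source made its calls: active means inhibition above 30% in each of the two pooled mixtures holding the compound, so the lower value exceeds 30%; inactive means the rest.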

The experiment is described as follows: alternative complement pathway inhibitors, primary screen, biochemical, ELISA, human serum, orthogonally pooled compounds (AID 1235).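 Further: 0% = serum in Mg-EGTA without compound and 100% = EDTA serum blank.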 As to conditions: LPS-coated ELISA, C3 deposition, tested in compound mixtures, at 5 µM, stronger effect = higher value. Summed up:
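Assay system: Human serum alternative complement pathway, C3 deposition on LPS-coated wells | Incubation: 1 h serum-compound exposure at 37 °C | Doses: 5 µM per compound in ten-compound mixtures | Read-out: Percent inhibition | Technique: ELISA with HRP anti-human C3 antibody, TMB substrate, absorbance 450 nm | Replication: Two pool placements per compound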
As usually defined, the inhibition is the drop in the measured response relative to a control, in per cent. On to `O=C1c2cccnc2C(=O)N1Cc1cccs1`, for which the inhibition was 14.6%.

Regarding `C=CCN1C(=O)C(O)(CC(=O)c2ccc(Cl)cc2)c2ccccc21` (stereo not given), the inhibition is 8.76%.

As to `COc1ccc(C2C(C(=O)N3CCN(c4ccc(OC)cc4)CC3)c3ccccc3C(=O)N2C)cc1` (stereo not given), the inhibition was 8.23%.

For `CCOC(=O)C1(C(F)(F)F)N=C(N(C)C)OC(N(C)C)=N1`, the inhibition was 23.1%.

For the compound `COc1ccc(N(Cc2cc3cc(OC)ccc3[nH]c2=O)S(C)(=O)=O)cc1`, the inhibition was -2.02%.

Take `Cc1cc(C)c(C#N)c(SCS(=O)c2ccc(C(C)(C)C)cc2)n1` (stereo not given): the inhibition is 4.51%.

Take `Cc1cc(N(C)C)cc(C)[n+]1[O-]`: the inhibition was 13.5%.

As for `Cc1noc(C)c1CSc1nnc2ccc3ccccc3n12`, the inhibition was 9.95%.

For the compound `O=C(CSc1n[nH]c(-c2cccnc2)n1)Nc1ccnc2ccccc12`, the inhibition was -1.01%.

With `Cc1cc2c(=O)n(C)c(SCC(=O)c3cc4ccccc4o3)nc2s1`, the inhibition was 3.24%.

`S=C1SCN(CCN2CCOCC2)CN1Cc1ccccc1`: the inhibition was 16%.

`O=C(CSc1nnc(-c2cccs2)n1-c1ccccc1)N1CCN(C(=O)c2ccco2)CC1`: the inhibition was 13.8%.

On to `Cc1ccn2cc(-c3nonc3C)cc2c1`, for which the inhibition is 17.2%.

Regarding `O=C(CSc1nc2ccccc2[nH]1)c1cccs1`, the inhibition was 12.6%.

In the case of `COC(=O)C1=C(C)NC2=C(C(=O)c3ccccc32)C1c1ccc(-c2ccc(C(=O)O)cc2)o1` (stereo not given), the inhibition was 7.73%.

On to `CCN(CC)S(=O)(=O)c1ccc2nc(CSc3nnnn3-c3ccc(O)cc3)[nH]c2c1`, for which the inhibition is -3.47%.

In the case of `COc1ccc(OC)c(Nc2nc(-c3ccc(O)c(O)c3)cs2)c1`, the inhibition was 15.1%.

Consider `CC1(C)C(=O)C2(CCCCC2)C(=O)OC1c1cccs1` (stereo not given), for which the inhibition was 15.8%.

`O=C(C1CCN(CC2CCCCC2)CC1)N1CCCC1`: the inhibition is 4.05%.

For `CCCS(=O)(=O)N1CCCC(C(=O)N2CCN(c3ccccc3)CC2)C1` (stereo not given), the inhibition is 4.18%.

Consider `O=C(CC(NCCN1CCOCC1)C(=O)O)Nc1cccc(Cl)c1` (stereo not given), for which the inhibition is -2.21%.

In the case of `CCNC(=O)N1CCNC(=O)C1CC(=O)Nc1ccc(C(=O)OCC)cc1` (stereo not given), the inhibition is -0.745%.

Take `Cc1nn(Cc2ccc(Cl)c(Cl)c2)c(C)c1NC(=O)c1cc(C2CC2)on1`: the inhibition was 14.3%.

In the case of `COCCn1nnnc1C(c1ccccc1Cl)N1CCN(c2ccccc2OC)CC1` (stereo not given), the inhibition was 9.52%.

Consider `CN(C)CC(O)COc1ccc(C(C)(C)c2ccc(OCC(O)CN(C)C)cc2)cc1` (stereo not given), for which the inhibition was 0.48%.

With `CC1(C)CC(=O)C=C(NCc2ccncc2)C1`, the inhibition is -1.25%.

As for `CCC1SC2=NCCN2C1(O)c1ccc(Cl)cc1` (stereo not given), the inhibition was -4.64%.

Turning to `COCCN(CC(=O)Nc1ccccc1C)S(=O)(=O)c1ccc(S(=O)(=O)N2CCCC2)cc1`, the inhibition was 10.3%.

As for `COc1ccc(OC)c(S(=O)(=O)Nc2ccccc2F)c1`, the inhibition is 6.16%.

In the case of `CCCCCN(C(=O)NC(=O)Nc1ccccc1C)S(C)(=O)=O`, the inhibition is 18.8%.

As to `O=C(NCc1cccnc1)c1cn(-c2ccccc2)nc1-c1cccs1`, the inhibition is 0.865%.

For `COC(=O)C(C)n1cnc2c(nnn2-c2cccc(Cl)c2)c1=O` (stereo not given), the inhibition is 7.95%.

For `Cc1ccc(-c2nc(CS(=O)CC(=O)N3CCN(c4ncccn4)CC3)c(C)o2)cc1` (stereo not given), the inhibition is 22.7%.

In the case of `Cc1ccc(NC(=O)CCNS(=O)(=O)c2ccc3c(c2)oc(=O)n3C)cc1C`, the inhibition was 15.7%.

Consider `COc1ccc(-c2[nH]nc3c2C(c2ccncc2)C(C#N)=C(N)O3)cc1` (stereo not given), for which the inhibition is 0.015%.

Regarding `C=C(C)Cn1c(N2CCCC2)nc2c1c(=O)[nH]c(=O)n2C`, the inhibition was 13.6%.

Take `COCCNC(=O)Cn1cc2c(n1)CCCCC2`: the inhibition was 3.37%.

Regarding `CCN1C(=O)/C(=C\N2CCN(c3cccc(Cl)c3)CC2)SC1=S`, the inhibition was 11.5%.

As to `CCOCCCNC(=O)Cc1cc(=O)[nH]c(=O)[nH]1`, the inhibition is 26.3%.

With `O=C(CN1CCN(c2nc(-c3ccccc3)cs2)CC1)NCc1ccc2c(c1)OCO2`, the inhibition is 13.6%.

With `O=C(Nc1ccc2c(c1)OCCO2)C1CCCN(c2ncccn2)C1` (stereo not given), the inhibition was 4.42%.

For `CCOc1ccc(OCC)c(NC(=O)C2CCN(S(=O)(=O)c3c(C)noc3C)CC2)c1`, the inhibition was 4.52%.

Consider `O=C(CC1NCCNC1=O)Nc1ccc(Oc2ccccc2)cc1` (stereo not given), for which the inhibition was 32.3% (active).

In the case of `CCn1ncc(C2=NOC(C(=O)Nc3ccccc3C(=O)OC)C2)c1C` (stereo not given), the inhibition was 12.4%.

On to `CCCNC(=O)Nc1ccccc1C(=O)Nc1ccc(OC)cc1`, for which the inhibition is 6.47%.

For the compound `CC1C=CCC2C(=O)N(c3cccc(C(=O)N4CCCCCC4)c3)C(=O)C12` (stereo not given), the inhibition is 19%.

Consider `O=C(c1ccc(O)cc1)c1ccc(C(=O)O)c(C(=O)O)c1`, for which the inhibition is -8.85%.

`CCn1c(SCC(=O)Nc2ccccc2F)nc2c(c1=O)SC(C)C2` (stereo not given): the inhibition was -1.83%.

In the case of `CC(C(=O)O)N1C(=O)c2cccc3cccc1c23` (stereo not given), the inhibition was -0.13%.

For the compound `Cc1cccc(N2CCN(C(=O)c3cc4c(=O)[nH]c5ccccc5c4n3C)CC2)c1C`, the inhibition was 8.97%.

Take `C[N+](C)(C)CCNC(=O)c1c(O)c2c([nH]c1=O)CCCC2`: the inhibition is 4.27%.

As to `COc1ccc(CCNC(=O)CCn2c(=O)oc3ccccc32)cc1OC`, the inhibition is 6.83%.

Consider `c1ccc(-c2cc(-c3nnc4sc(-c5ccccn5)nn34)[nH]n2)cc1`, for which the inhibition was 8.74%.

Take `COc1ccc(-c2nc3n(c2Br)CCC3)cc1`: the inhibition was 7.42%.

For the compound `COc1ccccc1-c1nnc(SCC(=O)Nc2ccccc2)o1`, the inhibition was 4.25%.

Consider `CC1(C)SC2c3ccccc3C(=O)N2[C@@H]1C(=O)NCc1ccco1` (stereo not given in full), for which the inhibition was -5.49%.

Take `COc1ccc(-c2noc(-c3cccc(OC)c3OC)n2)cc1OC`: the inhibition was 21.6%.

Consider `CCNS(=O)(=O)c1ccc(NC(=O)Nc2cccc(C(F)(F)F)c2)cc1`, for which the inhibition is 12.9%.

Regarding `CCCSc1nc2c(c(=O)n(C)c(=O)n2C)n1Cc1ccc(C)cc1`, the inhibition was -3.43%.

For the compound `COc1ccc(-n2nnc3c(=O)n(CC(=O)N4CCC(Cc5ccccc5)CC4)cnc32)cc1`, the inhibition is 21.3%.

The record behind these values is PubChem BioAssay AID1235 (PCMD, 2008).
